Results on 34 molecules are retold here after ChEMBL document CHEMBL4118105, “High-Affinity Peptidomimetic Inhibitors of the DCN1-UBC12 Protein-Protein Interaction” (J Med Chem, 2018).

The structures appear in SMILES notation. Starred links: 1 amine or outer side, 2 acyl side, 3 side chain; linkers in the order of their positions; H or OH if unused. Non-standard residues stand in square brackets, D forms with d. Residues, ends and D or L forms follow the SMILES beside them. *: point of attachment. 2Nal = N[C@@H](Cc1ccc2ccccc2c1)C(=O)O; Cyclopropanecarbonyl = O=C(C1CC1)*; NHPhenethyl = c1ccc(CCN*)cc1; Isovaleryl = CC(C)CC(=O)*; Isobutyryl = CC(C)C(=O)*; CO = O=C([*:1])[*:2]; NHBn = c1ccc(CN*)cc1; Propionyl = CCC(=O)*; Butyryl = CCCC(=O)*; NHPh = c1ccc(N*)cc1; Moc = COC(=O)*; For = O=C* A value given as a limit tells only on which side of the number the result lay.

T1 sequence (Q96GG9 whole entry, the tested form may be a part): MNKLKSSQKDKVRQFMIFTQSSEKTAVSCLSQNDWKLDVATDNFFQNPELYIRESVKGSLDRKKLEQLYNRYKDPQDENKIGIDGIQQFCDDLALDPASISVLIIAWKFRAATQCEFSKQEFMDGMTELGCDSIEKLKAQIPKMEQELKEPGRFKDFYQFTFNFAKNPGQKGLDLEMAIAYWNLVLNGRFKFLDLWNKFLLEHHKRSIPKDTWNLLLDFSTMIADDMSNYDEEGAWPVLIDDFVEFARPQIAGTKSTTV

One assay addresses T1, DCN1-like protein 1 (Homo sapiens, UniProt Q96GG9). The assay is described as follows: Displacement of (S)-N1-((19S,22S)-26-Amino-19-carbamoyl-1-(3',6'-dihydroxy-3-oxo-3H-spiro[isobenzofuran-1,9'-xanthen]-5-yl)-1,13,21-trioxo-5,8,11-trioxa-2,14,20-triazahexacosan-22-yl)-2-((2S,5S,8S,11S,14S,17S,20S,23S,26S)-2-(3-amino-3-oxopropyl)-5,20-bis(4-aminobutyl)-14-benzyl-23-((S)-sec-butyl)-11-(hydroxymethyl)-8,17-diisobutyl-26-(naphthalen-2-ylmethyl)-4,7,10,13,16,19,22,25,28-nonaoxo-3,6,9,12,15,18,21,24,27-nonaazanonacosanamido)pentanediamide from recombinant N-terminal His6-tagged human DCN1 (58 to 259 residues) expressed in Escherichia coli Rosetta2 cells after 30 mins by fluorescence polarization assay. Background: In fluorescence polarisation assays a small probe gives low polarisation when free and higher when bound to something large.
In general, Ki refers to the dissociation constant of the complex between target and ligand, obtained from inhibition or displacement. As to `CCC(=O)N[C@@H](Cc1ccc2ccccc2c1)C(=O)N[C@H](C(=O)N[C@@H](CCCCN)C(=O)N[C@H]1CCc2ccccc21)[C@@H](C)CC`, the Ki stood at 380 nM.
On the same count and under the same terms, the result for `CCC(=O)N[C@@H](Cc1ccc2ccccc2c1)C(=O)N[C@H](C(=O)N[C@@H](CCCCN)C(=O)N[C@@H]1CCc2ccccc21)[C@@H](C)CC` reads 160 nM.
As usually defined, the IC50 is the concentration that inhibits the measured activity by half. `CCC(=O)N[C@@H](Cc1nc2ccc(Cl)cc2s1)C(=O)N[C@H](C(=O)N[C@@H](CCCCN)C(=O)NC(c1ccccc1)c1ccccc1)C1CCCC1`: the half-maximal inhibitory concentration (IC50) turned out to be 0.132 µM and the Ki was under 50 nM.
On to `CC[C@H](C)[C@H](NC(=O)[C@H](CCSC)NC(C)=O)C(=O)N[C@@H](CCCCN)C(=O)N[C@@H](CC(C)C)C(N)=O` (Ac-MIKL-NH2), for which the IC50 was found to be 599 µM and the Ki was determined as 130000 nM.
For `CCC(=O)N[C@@H](Cc1nc2ccc(F)cc2s1)C(=O)N[C@H](C(=O)N[C@@H](CCCCN)C(=O)NC(c1ccccc1)c1ccccc1)C1CCCC1`, the Ki is 54.4 nM.
In the case of `CCC(=O)N[C@@H](Cc1ccc2ccccc2c1)C(=O)N[C@H](C(=O)N[C@@H](CCCCN)C(=O)NCc1ccccc1)[C@@H](C)CC` (Propionyl-[2Nal]-Ile-Lys-NHBn), the Ki stood at 810 nM.
Turning to `CCC(=O)N[C@@H](Cc1ccc2ccccc2c1)C(=O)N[C@H](C(=O)N[C@@H](CCCCN)C(=O)NC(c1ccccc1)c1ccccc1)C1CCCCC1`, the IC50 worked out at 0.613 µM and the Ki was 97.3 nM.
The matching figures for `CCCC(=O)N[C@@H](Cc1ccc2ccccc2c1)C(=O)N[C@H](C(=O)N[C@@H](CCCCN)C(=O)N[C@@H](CC(C)C)C(N)=O)[C@@H](C)CC` (Butyryl-[2Nal]IKL-NH2): 37 µM and 8000 nM.
Consider `CCC(=O)N[C@@H](Cc1ccc2ccccc2c1)C(=O)N[C@H](C(=O)N[C@@H](CCCCN)C(=O)NC(c1ccccc1)c1ccccc1)[C@@H](C)CC`, for which the Ki was 97 nM.
`CCC(=O)N[C@@H](Cc1ccc2ccccc2c1)C(=O)N[C@H](C(=O)N[C@@H](CCCCN)C(=O)NCCc1ccccc1)[C@@H](C)CC` (Propionyl-[2Nal]-Ile-Lys-NHPhenethyl): the IC50 was found to be 10.8 µM and the Ki stood at 2500 nM.
Turning to `CCC(=O)N[C@@H](Cc1ccc2ccccc2c1)C(=O)N[C@@H](CC(F)(F)F)C(=O)N[C@@H](CCCCN)C(=O)NC(c1ccccc1)c1ccccc1`, the IC50 was determined as 3.27 µM and the Ki came to 672 nM.
Turning to `CCC(=O)N[C@@H](Cc1ccc2ccccc2c1)C(=O)N[C@H](C(=O)N[C@@H](CCCCN)C(=O)NC(c1ccccc1)c1ccccc1)C1CCCC1`, the IC50 was 0.33 µM and the inhibitory constant (Ki) was determined as 36.3 nM.
Take `CC[C@H](C)[C@H](NC(=O)[C@H](Cc1ccc2ccccc2c1)NC(C)=O)C(=O)N[C@@H](CCCCN)C(=O)N[C@@H](CC(C)C)C(N)=O` (Ac-[2Nal]IKL-NH2): the IC50 is 16.8 µM and the Ki is 3600 nM.
The matching figures for `CCC(=O)N[C@@H](Cc1ccc2ccccc2c1)C(=O)N[C@H](C(=O)N[C@@H](CCCCN)C(=O)Nc1ccccc1)[C@@H](C)CC` (Propionyl-[2Nal]-Ile-Lys-NHPh): 34.9 µM and 7500 nM.
Consider `CC[C@H](C)[C@H](NC(=O)[C@H](Cc1ccc2ccccc2c1)NC(=O)C(C)C)C(=O)N[C@@H](CCCCN)C(=O)N[C@@H](CC(C)C)C(N)=O` (Isobutyryl-[2Nal]IKL-NH2), for which the IC50 came to 16.5 µM and the Ki was 3500 nM.
As to `CCC(=O)N[C@@H](Cc1ccc2ccccc2c1)C(=O)N[C@@H](Cc1cccs1)C(=O)N[C@@H](CCCCN)C(=O)NC(c1ccccc1)c1ccccc1`, the Ki came out at 174 nM.
Turning to `CC[C@H](C)[C@H](NC(=O)[C@H](Cc1ccc2ccccc2c1)NC(=O)C1CC1)C(=O)N[C@@H](CCCCN)C(=O)N[C@@H](CC(C)C)C(N)=O` (Cyclopropanecarbonyl-[2Nal]IKL-NH2), the IC50 came out at 25.1 µM and the Ki was 5400 nM.
Regarding `CC[C@H](C)[C@H](NC(=O)[C@H](Cc1ccc2ccccc2c1)NC(=O)CC(C)C)C(=O)N[C@@H](CCCCN)C(=O)N[C@@H](CC(C)C)C(N)=O` (Isovaleryl-[2Nal]IKL-NH2), the IC50 was over 20 µM.
Take `CC[C@H](C)[C@H](NC(=O)[C@@H](N)Cc1ccc2ccccc2c1)C(=O)N[C@@H](CCCCN)C(=O)N[C@@H](CC(C)C)C(N)=O` (H-[2Nal]IKL-NH2): the IC50 is over 100 µM.
Turning to `CCC(=O)N[C@@H](Cc1ccc2ccccc2c1)C(=O)N[C@@H](CC1CCCCC1)C(=O)N[C@@H](CCCCN)C(=O)NC(c1ccccc1)c1ccccc1`, the IC50 is 0.368 µM and the Ki was found to be 44.3 nM.
Turning to `CCC(=O)N[C@@H](Cc1nc2ccccc2s1)C(=O)N[C@H](C(=O)N[C@@H](CCCCN)C(=O)NC(c1ccccc1)c1ccccc1)C1CCCC1`, the inhibition constant (Ki) worked out at 50.7 nM.
On to `CCC(=O)N[C@@H](Cc1ccc2ccccc2c1)C(=O)N[C@H](C(=O)N[C@@H](CCCCN)C(=O)N[C@@H]1CCCc2ccccc21)[C@@H](C)CC`, for which the IC50 came out at 0.55 µM and the Ki stood at 84 nM.
For the molecule `CCC(=O)N[C@@H](Cc1ccc2ccccc2c1)C(=O)N[C@H](C(=O)N[C@@H](CCCCN)C(=O)N[C@H]1CCCc2ccccc21)[C@@H](C)CC`, the Ki worked out at 140 nM.
Take `CC[C@H](C)[C@H](NC(=O)[C@H](Cc1ccc2ccccc2c1)NC(=O)NC)C(=O)N[C@@H](CCCCN)C(=O)N[C@@H](CC(C)C)C(N)=O` ({NHMe-CO}-[2Nal]IKL-NH2): the IC50 came out at 18.5 µM and the Ki turned out to be 4000 nM.
`CC[C@H](C)[C@H](NC(=O)[C@H](Cc1ccc2ccccc2c1)NC(=O)OC)C(=O)N[C@@H](CCCCN)C(=O)N[C@@H](CC(C)C)C(N)=O` (Moc-[2Nal]IKL-NH2): the IC50 was over 50 µM.
In the case of `CCC(=O)N[C@@H](Cc1nc2cc(Cl)ccc2s1)C(=O)N[C@H](C(=O)N[C@@H](CCCCN)C(=O)NC(c1ccccc1)c1ccccc1)C1CCCC1`, the Ki was found to be 88.6 nM.
Regarding `CC[C@H](C)[C@H](NC(=O)[C@H](Cc1ccc2ccccc2c1)NC=O)C(=O)N[C@@H](CCCCN)C(=O)N[C@@H](CC(C)C)C(N)=O` (For-[2Nal]IKL-NH2), the IC50 came to 128 µM and the Ki was determined as 27500 nM.
With `CCC(=O)N[C@@H](Cc1nc2c(F)cccc2s1)C(=O)N[C@H](C(=O)N[C@@H](CCCCN)C(=O)NC(c1ccccc1)c1ccccc1)C1CCCC1`, the IC50 came to 4.92 µM and the Ki came to 1030 nM.
Regarding `CCC(=O)N[C@@H](Cc1ccc2ccccc2c1)C(=O)N[C@H](C(=O)N[C@@H](CCCCN)C(=O)N[C@@H](CC(C)C)C(N)=O)[C@@H](C)CC` (Propionyl-[2Nal]IKL-NH2), the IC50 was found to be 5.2 µM and the Ki came out at 1100 nM.
As to `CCC(=O)N[C@@H](Cc1ccc2ccccc2c1)C(=O)N[C@@H](CC(C)(C)C)C(=O)N[C@@H](CCCCN)C(=O)NC(c1ccccc1)c1ccccc1`, the inhibition constant Ki turned out to be 42.9 nM.
`CCC(=O)N[C@@H](Cc1nc2cc(F)ccc2s1)C(=O)N[C@H](C(=O)N[C@@H](CCCCN)C(=O)NC(c1ccccc1)c1ccccc1)C1CCCC1`: the inhibition constant (Ki) was determined as 224 nM.

A further assay addresses T1, DCN1-like protein 1. Kind of assay: Binding affinity to biotin labeled recombinant N-terminal His6-tagged human DCN1 (58 to 259 residues) expressed in Escherichia coli Rosetta2 cells by biolayer interferometry analysis. Put shortly:
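Recombinant human DCN1 (58–259) was biotinylated at a 1:1 molar ratio in PBS for 2 h at 4 °C, dialyzed, then loaded on super streptavidin sensors from a 10 μg/mL solution. Blocked streptavidin sensors served as reference.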
On the technique in general: Biolayer interferometry detects binding as a change in optical thickness at a sensor tip.
The Kd is the constant that tells how readily two partners part at equilibrium. As to `CCC(=O)N[C@@H](Cc1nc2ccc(Cl)cc2s1)C(=O)N[C@H](C(=O)N[C@@H](CCCCN)C(=O)N[C@@H]1CCOc2ccccc21)C1CCCC1`, the dissociation constant Kd was determined as 4.1 nM.
In the case of `CCC(=O)N[C@@H](Cc1nc2ccc(Cl)cc2s1)C(=O)N[C@H](C(=O)N[C@@H](CCCCN)C(=O)NC(c1ccccc1)c1ccccc1)C1CCCC1`, the Kd amounted to 8.1 nM.
As to `CCC(=O)N[C@@H](Cc1nc2ccc(F)cc2s1)C(=O)N[C@H](C(=O)N[C@@H](CCCCN)C(=O)NC(c1ccccc1)c1ccccc1)C1CCCC1`, the dissociation constant (Kd) was 37 nM.
The same measure, in the same setting: the result for `CCC(=O)N[C@@H](Cc1ccc2ccccc2c1)C(=O)N[C@H](C(=O)N[C@@H](CCCCN)C(=O)NC(c1ccccc1)c1ccccc1)C1CCCC1` reads 56.4 nM; that for `CCC(=O)N[C@@H](Cc1nc2ccc(Cl)cc2s1)C(=O)N[C@H](C(=O)N[C@@H](CCCCN(C)C)C(=O)N[C@@H]1CCOc2ccccc21)C1CCCC1`, 5.7 nM.
As for `CCC(=O)N[C@@H](Cc1nc2ccccc2s1)C(=O)N[C@H](C(=O)N[C@@H](CCCCN)C(=O)NC(c1ccccc1)c1ccccc1)C1CCCC1`, the Kd stood at 31.8 nM.
Turning to `CCC(=O)N[C@@H](Cc1nc2ccc(Cl)cc2s1)C(=O)N[C@H](C(=O)N[C@@H](CCCCN)C(=O)N[C@@H]1CCCc2ccccc21)C1CCCC1`, the Kd was determined as 8.3 nM.
